STAT3 act: STAT3 signaling activation. activation (% of control), % at 5.6 µM. hit rate 0.91% among 190,000. U3A cells, IL-6 STAT3-luciferase reporter, luminescence; 100% = signal with IL-6 EC80 alone. AID 871;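 active = activation above the screen-wide mean of compound activation plus 3 SD, cut at about 130% in these data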
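Material: STAT3-luciferase reporter U3A cells; Probe or stimulus: IL-6 (33 ng/mL); Incubation: compound pre-incubation 1 h before IL-6, then 6 h stimulation at 37 °C; Technique: luminescence from STAT3-driven luciferase reporter; Evaluation: % activation versus median of IL-6-stimulated wells; Controls: IL-6-only high control.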
thrombin 1536: blocks human thrombin protease activity. P00734. alpha-thrombin, Boc-VPR-AMC fluorogenic substrate cleavage. inhibition, % at 5 µM. hit rate 0.26% among 220,000. AID 1046;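 active = inhibition at or above 40%; inactive = inhibition below 40%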
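Material: Human alpha-thrombin protein | Buffer or medium: pH 7.5 Tris-saline with Tween 20 | Reagent: Boc-VPR-AMC substrate, 15 µM final | Schedule: Reaction at ambient temperature | Detection: AMC fluorescence at 355 nm excitation and 460 nm emission | Evaluation: Percent inhibition scaled between no-compound controls and no-enzyme blanks | Controls: no-compound enzyme wells and no-enzyme blanks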
hK5 inh: blocks human kallikrein 5 protease activity. Q9Y337. recombinant hK5, fluorogenic AMC substrate cleavage. inhibition, % at 5 µM. hit rate 0.59% among 210,000. AID 873;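 active = inhibition of 40% or more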
Target sequence (Q9Y337 67-293 limits assumed): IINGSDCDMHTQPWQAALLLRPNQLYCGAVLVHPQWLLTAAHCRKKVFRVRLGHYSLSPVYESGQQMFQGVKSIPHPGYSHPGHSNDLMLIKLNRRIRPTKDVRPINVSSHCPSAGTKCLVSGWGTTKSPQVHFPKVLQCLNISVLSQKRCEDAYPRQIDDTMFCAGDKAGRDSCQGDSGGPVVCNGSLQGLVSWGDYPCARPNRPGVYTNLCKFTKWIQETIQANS
AHR activator: activators of human aryl hydrocarbon receptor | AHR-responsive luciferase reporter cells, luminescence | activation, % at 5 µM | hit rate 2.5% among 320,000 | P35869; in the data active = activation above about 47%
FXIIa inh: factor XIIa (human) inhibition | hit rate 0.3% among 220,000 | AID 800 | P00748 | inhibition, % at 5 µM | purified FXIIa, Boc-QGR-AMC fluorogenic substrate, 2 h; in the data active = inhibition above about 40%
FXIa inh: inhibitors of human coagulation factor XIa. purified FXIa, Boc-Glu-Ala-Arg-AMC fluorogenic substrate. P03951. inhibition, % at 5 µM. AID 798. hit rate 0.14% among 220,000;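 active = inhibition of at least 40%; inactive = inhibition below 40%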;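 note: fluorescence of freed AMC excited at 355 nm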
Hits are given with their value. Hits are enriched below; roughly 3.5% of the tested compounds scored in any of these assays.

`Cc1cccn2c(=O)c(C=O)c(N3CCN(c4ccc(F)cc4)CC3)nc12` gave STAT3 act inactive, thrombin 1536 inactive, hK5 inh inactive, AHR activator 64, FXIIa inh inactive and FXIa inh inactive.
`c1ccc(-c2nc3ccccc3c3nc4ccccc4n23)cc1` gave STAT3 act inactive, thrombin 1536 inactive, hK5 inh inactive, AHR activator 51.6, FXIIa inh inactive and FXIa inh inactive.
For C=C1C[C@H](O[C@@H]2O[C@H](CO)[C@@H](O)[C@H](O)[C@H]2O)[C@@H]2[C@H](OC(=O)[C@H]2C)[C@H]2[C@H](C)[C@H](O)C[C@@H]12 the results were AHR activator inactive.
O=C(CSc1nnc(SCc2cccc3ccccc23)s1)N=Nc1c(O)[nH]c2ccccc12 was read as STAT3 act inactive, thrombin 1536 inactive, hK5 inh inactive, AHR activator inactive, FXIIa inh inactive and FXIa inh inactive.
Screening O=C1c2ccccc2C(=O)c2c(Nc3ccc(CCO)cc3)ccc(O)c21 returned thrombin 1536 inactive, hK5 inh inactive, AHR activator 68.5, FXIIa inh inactive and FXIa inh inactive.
Cc1cc(C)nc(Nc2nc3ccccc3s2)n1 was read as STAT3 act 155.8, thrombin 1536 inactive, hK5 inh inactive, AHR activator inactive and FXIa inh inactive.
Screening CCN(CC)S(=O)(=O)c1cccc(NC(=O)CCNC(=O)NC23CC4CC(CC(C4)C2)C3)c1 returned AHR activator inactive.
`COCC(=O)Nc1nc2ccccc2s1` gave STAT3 act inactive, thrombin 1536 inactive, hK5 inh inactive, AHR activator inactive, FXIIa inh inactive and FXIa inh inactive.
Screening O=C(CSc1nccc(=O)[nH]1)c1cc2ccccc2o1 returned thrombin 1536 inactive, hK5 inh 46, AHR activator inactive, FXIIa inh inactive and FXIa inh inactive.
Screening Cc1cc(C)cc(NCc2cc(=O)oc3cc(-c4ccccc4)c(O)cc23)c1 returned STAT3 act inactive, thrombin 1536 inactive, hK5 inh inactive, AHR activator 49.5, FXIIa inh inactive and FXIa inh inactive.
CSCC[C@H](NC(=O)OC(C)(C)C)c1nnc(SCc2ccc(F)cc2)o1 was read as STAT3 act inactive, thrombin 1536 inactive, hK5 inh inactive, AHR activator inactive, FXIIa inh inactive and FXIa inh inactive.
`O=C(c1ccccc1NS(=O)(=O)c1cccc([N+](=O)[O-])c1)N1CCCC1` gave AHR activator inactive.
Screening Fc1ccc(Cn2c(-c3cscn3)nc3ccccc32)c(Cl)c1 returned STAT3 act inactive, thrombin 1536 inactive, hK5 inh inactive, AHR activator inactive, FXIIa inh inactive and FXIa inh inactive.
For Nc1nc(Cl)cc(Sc2ccc(F)cc2)n1 the results were STAT3 act inactive, thrombin 1536 inactive, hK5 inh inactive, AHR activator inactive, FXIIa inh inactive and FXIa inh inactive.
Screening O=C(c1ccc(Cl)c([N+](=O)[O-])c1)N(c1ccccn1)c1ccccn1 returned STAT3 act inactive, thrombin 1536 inactive, hK5 inh inactive, AHR activator inactive, FXIIa inh inactive and FXIa inh inactive.
For CCOC(CNC(=O)Cn1nc(C)c2ccccc21)OCC the results were STAT3 act inactive, thrombin 1536 inactive, hK5 inh inactive, AHR activator inactive, FXIIa inh inactive and FXIa inh inactive.
Screening COc1ccc(-c2cc(-c3nnc(COC(=O)CC4CC5CCC4C5)o3)c3ccccc3n2)cc1OC (stereo unspecified) returned STAT3 act inactive, thrombin 1536 inactive, hK5 inh inactive, AHR activator inactive, FXIIa inh 42 and FXIa inh inactive.
N#CCCN/N=C(\Cc1nc2ccccc2[nH]1)c1ccccc1 was read as STAT3 act inactive, thrombin 1536 inactive, hK5 inh inactive, AHR activator inactive, FXIIa inh inactive and FXIa inh inactive.
O=C(O)c1ccccc1-c1nc2ccccc2[nH]1 was read as STAT3 act inactive, thrombin 1536 inactive, hK5 inh inactive, AHR activator inactive, FXIIa inh inactive and FXIa inh inactive.
Screening Cc1cccc2cc3c(NC(=O)C(C)C)nn(C)c3nc12 returned STAT3 act inactive, thrombin 1536 inactive, hK5 inh inactive, AHR activator 72, FXIIa inh inactive and FXIa inh inactive.
`Cc1ccc(/C=N/NC(=O)c2cccs2)o1` gave STAT3 act inactive, thrombin 1536 inactive, hK5 inh inactive, AHR activator 77.8, FXIIa inh inactive and FXIa inh inactive.
For COc1ccccc1N=Cc1nc(-c2ccccc2)oc1OC(C)=O the results were STAT3 act inactive, thrombin 1536 inactive, hK5 inh inactive, AHR activator inactive, FXIIa inh inactive and FXIa inh 43.
`COc1cc2cc(C(=O)Nc3ccccc3)c(N)nc2cc1OC` gave STAT3 act inactive, thrombin 1536 inactive, hK5 inh inactive, AHR activator 48, FXIIa inh inactive and FXIa inh inactive.
Screening CCNC(=O)C1=C(O)c2sccc2N(C)S1(=O)=O returned STAT3 act inactive, thrombin 1536 inactive, hK5 inh inactive, AHR activator inactive, FXIIa inh inactive and FXIa inh inactive.
N#Cc1c(SCC(N)=O)nc2c(c1-c1ccncc1)CCCC2 was read as STAT3 act inactive, thrombin 1536 inactive, hK5 inh inactive, AHR activator inactive, FXIIa inh inactive and FXIa inh inactive.
O=C(Nc1cccc(Cl)c1)c1nc[nH]c1C(=O)NCCCNC(=O)c1[nH]cnc1C(=O)Nc1cccc(Cl)c1 was read as AHR activator inactive.
Screening CC1CCC(NC(=O)C2CC(=O)N(c3ccc4c(c3)OCCO4)C2)CC1 (stereo unspecified) returned STAT3 act inactive, thrombin 1536 inactive, hK5 inh inactive, AHR activator inactive, FXIIa inh inactive and FXIa inh inactive.
`CSc1ncc(Cl)c(C(=O)NCc2ccc3c(c2)OCO3)n1` gave STAT3 act inactive, thrombin 1536 inactive, hK5 inh inactive, AHR activator 74, FXIIa inh inactive and FXIa inh inactive.
`CCOc1c(CNCCN2CCOCC2)cccc1OC` gave STAT3 act inactive, thrombin 1536 inactive, hK5 inh inactive, AHR activator inactive, FXIIa inh inactive and FXIa inh inactive.
CCOc1ncccc1C(=O)Nc1ccc2nc(C)sc2c1 was read as AHR activator inactive.
`Fc1ccccc1/C=N/n1cnnc1` gave STAT3 act inactive, thrombin 1536 inactive, hK5 inh inactive, AHR activator inactive, FXIIa inh inactive and FXIa inh inactive.
Screening CCOc1ccc(N(CC(=O)Nc2cc(C)ccc2C)S(=O)(=O)c2c(C)[nH]c(=O)[nH]c2=O)cc1 returned thrombin 1536 inactive, hK5 inh inactive, AHR activator inactive, FXIIa inh 100 and FXIa inh inactive.
`O=c1oc(-c2cccnc2)nc2ccccc12` gave STAT3 act inactive, thrombin 1536 82, hK5 inh inactive, AHR activator inactive, FXIIa inh inactive and FXIa inh inactive.
CC(C)CN(C(=O)COC(=O)/C=C/c1ccccc1)C1CCS(=O)(=O)C1 (stereo unspecified) was read as AHR activator inactive.
CC1=NN(c2nc(-c3ccc(C)cc3)cs2)C(=O)C1N=Nc1cccc(O)c1 (stereo unspecified) was read as STAT3 act inactive, thrombin 1536 inactive, hK5 inh inactive, AHR activator inactive, FXIIa inh inactive and FXIa inh inactive.
Cc1ccc(OCc2nnc(SCC(=O)O)n2N)cc1 was read as STAT3 act inactive, thrombin 1536 inactive, hK5 inh inactive, AHR activator inactive, FXIIa inh 44.6 and FXIa inh inactive.
For Cc1ccc(CNCCC2=CCCCC2)cc1 the results were STAT3 act inactive, thrombin 1536 inactive, hK5 inh inactive, AHR activator inactive, FXIIa inh inactive and FXIa inh inactive.
